Values after ≈ are worked out from the molar mass of the structure shown. Active and inactive are the calls of the source. The calls are words filed in the database; no cut-off is given here.
Key:
[1] = system: Plasmodium falciparum; assay: Antimalarial activity against Plasmodium falciparum D6 after 72 hrs by alamar blue assay; format: functional, organism-based; settings: D6, 72 h
[2] = molecular target: Histone deacetylase; assay: Inhibition of HDAC in human HeLa cell nuclear extracts; format: protein assay
[3] = Antiproliferative activity against human Hs1.Lu cells after 72 hrs by MTS assay; format: cell-based
[4] = molecular target: T1, Histone deacetylase 8 (Homo sapiens, UniProt Q9BY41); assay: Inhibition of HDAC8
T1 sequence (Q9BY41 whole entry): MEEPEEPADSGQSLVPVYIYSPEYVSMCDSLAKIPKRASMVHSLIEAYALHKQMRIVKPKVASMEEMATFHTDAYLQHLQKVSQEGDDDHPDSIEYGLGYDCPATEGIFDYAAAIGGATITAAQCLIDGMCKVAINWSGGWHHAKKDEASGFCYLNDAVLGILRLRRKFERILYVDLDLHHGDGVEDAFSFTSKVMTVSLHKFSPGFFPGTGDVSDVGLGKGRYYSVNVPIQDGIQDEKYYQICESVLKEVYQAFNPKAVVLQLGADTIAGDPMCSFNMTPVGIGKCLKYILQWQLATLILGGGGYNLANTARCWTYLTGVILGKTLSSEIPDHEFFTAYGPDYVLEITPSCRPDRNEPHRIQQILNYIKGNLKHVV

[5] = system: MCF7; assay: Antiproliferative activity against human MCF7 cells after 72 hrs by MTS assay; format: functional
Method in brief: (§1)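 Cells kept at 37 °C, 5% CO₂ in recommended media; seeded in 96-well plates the day before, grown at least 24 h, then dosed 72 h with compounds diluted from 1000X DMSO stocks to give 0.1% DMSO final. MTS reagent added for 2 h; absorbance read at 490 nm; EC50 is concentration giving 50% loss of viability.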

[6] = system: DU-145; assay: Antiproliferative activity against human DU145 cells after 72 hrs by MTS assay; format: functional; method in brief: as §1
[7] = molecular target: T2, Histone deacetylase (Plasmodium falciparum, UniProt Q9XYC7); assay: Inhibition of Plasmodium falciparum HDAC1
T2 sequence (Q9XYC7 whole entry): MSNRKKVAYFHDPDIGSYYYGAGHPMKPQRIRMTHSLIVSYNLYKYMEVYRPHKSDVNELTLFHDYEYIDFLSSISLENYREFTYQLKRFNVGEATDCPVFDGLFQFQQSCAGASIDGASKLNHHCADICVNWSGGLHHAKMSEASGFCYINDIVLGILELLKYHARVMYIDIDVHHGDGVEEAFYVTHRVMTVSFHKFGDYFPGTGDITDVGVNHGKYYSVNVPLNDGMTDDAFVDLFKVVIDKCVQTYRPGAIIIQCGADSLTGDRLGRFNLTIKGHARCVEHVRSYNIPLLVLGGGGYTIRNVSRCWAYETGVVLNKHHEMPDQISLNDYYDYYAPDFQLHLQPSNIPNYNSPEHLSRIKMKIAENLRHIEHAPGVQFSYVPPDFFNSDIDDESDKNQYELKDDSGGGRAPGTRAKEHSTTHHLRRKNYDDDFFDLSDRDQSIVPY

[8] = Selectivity index, ratio of IC50 for african green monkey (Cercopithecus aethiops) Vero cells to IC50 for Plasmodium falciparum W2
[9] = system: Leishmania donovani; assay: Antileishmanial activity against Leishmania donovani promastigotes after 72 hrs by alamar blue assay; format: functional, organism-based
[10] = Selectivity index, ratio of IC50 for african green monkey (Cercopithecus aethiops) Vero cells to IC50 for Plasmodium falciparum D6
[11] = system: Plasmodium falciparum; assay: Antimalarial activity against Plasmodium falciparum W2 after 72 hrs by alamar blue assay; format: functional, organism-based; settings: W2, 72 h
[12] = system: A549; assay: Antiproliferative activity against human A549 cells after 72 hrs by MTS assay; format: functional; method in brief: as §1
[13] = molecular target: T3, Protein deacetylase HDAC6 (Homo sapiens, UniProt Q9UBN7); assay: Inhibition of HDAC6
T3 sequence (Q9UBN7 whole entry): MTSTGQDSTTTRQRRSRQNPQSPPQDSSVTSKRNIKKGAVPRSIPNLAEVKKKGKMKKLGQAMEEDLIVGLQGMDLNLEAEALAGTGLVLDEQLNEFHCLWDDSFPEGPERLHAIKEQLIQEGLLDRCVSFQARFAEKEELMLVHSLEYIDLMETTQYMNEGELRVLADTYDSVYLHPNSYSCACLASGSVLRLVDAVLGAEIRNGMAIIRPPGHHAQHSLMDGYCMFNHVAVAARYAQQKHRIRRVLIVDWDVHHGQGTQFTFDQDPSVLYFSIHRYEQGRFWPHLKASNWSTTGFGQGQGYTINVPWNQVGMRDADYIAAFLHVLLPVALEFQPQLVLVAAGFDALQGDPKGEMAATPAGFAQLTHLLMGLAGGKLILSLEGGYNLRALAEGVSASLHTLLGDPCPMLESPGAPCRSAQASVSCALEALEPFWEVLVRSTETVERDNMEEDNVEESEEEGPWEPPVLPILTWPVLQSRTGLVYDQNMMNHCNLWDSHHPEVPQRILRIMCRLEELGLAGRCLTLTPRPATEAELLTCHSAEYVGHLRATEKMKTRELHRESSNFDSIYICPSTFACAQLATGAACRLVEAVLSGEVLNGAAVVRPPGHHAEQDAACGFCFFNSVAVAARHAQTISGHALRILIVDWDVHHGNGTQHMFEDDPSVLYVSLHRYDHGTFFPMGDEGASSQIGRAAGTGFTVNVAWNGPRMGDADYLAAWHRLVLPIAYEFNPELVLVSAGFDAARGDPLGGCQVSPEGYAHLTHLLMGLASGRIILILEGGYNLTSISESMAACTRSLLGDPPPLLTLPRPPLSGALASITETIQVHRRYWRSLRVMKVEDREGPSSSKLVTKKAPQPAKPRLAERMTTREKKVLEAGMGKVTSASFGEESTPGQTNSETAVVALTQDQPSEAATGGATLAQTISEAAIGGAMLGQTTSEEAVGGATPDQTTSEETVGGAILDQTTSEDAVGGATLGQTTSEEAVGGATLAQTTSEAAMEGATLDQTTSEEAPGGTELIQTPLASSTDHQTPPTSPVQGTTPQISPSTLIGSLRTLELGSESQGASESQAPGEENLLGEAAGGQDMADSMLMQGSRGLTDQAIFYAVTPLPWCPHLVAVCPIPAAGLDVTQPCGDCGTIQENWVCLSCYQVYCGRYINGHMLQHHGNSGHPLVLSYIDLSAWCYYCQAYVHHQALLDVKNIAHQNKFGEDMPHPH

[14] = Selectivity ratio IC50 for HDAC8 to IC50 for HDAC in human HeLa cells nuclear extract; format: cell-based; design: reference not given here
[15] = system: Leishmania donovani
[16] = Leishmania donovani, 72 h, read-out: IC50

## C[C@@H]1CC[C@H]2[C@@H](C)C(=O)O[C@@H]3O[C@@]4(C)CC[C@@H]1[C@]32OO4 [ARTEMISININ]
[1]
  IC50: 0.0066 µg/mL (≈ 0.0234 µM)

## CC[C@H]1OC(=O)[C@H](C)C(=O)[C@H](C)[C@@H](O[C@@H]2O[C@H](C)C[C@H](N(C)Cc3ccc(-c4cn(CCCCCCCC(=O)NO)nn4)cc3)[C@H]2O)[C@](C)(OC)C[C@@H](C)C2=NCCN3C(=O)O[C@@]1(C)[C@H]3[C@H]2C
[2]
  IC50: 104.2 nM
[3]
  Activity: > 10 µM
[4]
  IC50: 580 nM
[5]
  Activity: 1.35 µM
[6]
  Activity: 3.7 µM
[7]
  IC50: 40 nM
[1]
  IC50: 1.32 µg/mL (≈ 1.4 µM)
[8]; vero
  selectivity ratio: > 3.3
[9]; Leishmania donovani, 72 h
  IC90: 35.8 µg/mL (≈ 38.2 µM)
[9]; [16]
  IC50: 19.7 µg/mL (≈ 21 µM)
[10]; vero
  selectivity ratio: > 3.6
[11]
  IC50: 1.47 µg/mL (≈ 1.57 µM)
[12]
  Activity: 1.64 µM
[13]
  IC50: 1710 nM

## C[C@@H]1[C@H](O)[C@@H](C)/C=C/C=C/C=C/C=C/C=C/C=C/C=C/[C@H](O[C@@H]2O[C@H](C)[C@@H](O)[C@H](N)[C@@H]2O)C[C@@H]2O[C@](O)(C[C@@H](O)C[C@@H](O)[C@H](O)CC[C@@H](O)C[C@@H](O)CC(=O)O[C@H]1C)C[C@H](O)[C@H]2C(=O)O [AMPHOTERICIN B]
[9]; Leishmania donovani, 72 h
  IC90: 0.395 µg/mL (≈ 0.427 µM)
[9]; [16]
  IC50: 0.079 µg/mL (≈ 0.0855 µM)

## CC[C@H]1OC(=O)[C@H](C)C(=O)[C@H](C)[C@@H](O[C@@H]2O[C@H](C)C[C@H](N(C)Cc3ccc(-c4cn(CCCCCCCCC(=O)NO)nn4)cc3)[C@H]2O)[C@](C)(OC)C[C@@H](C)C2=NCCN3C(=O)O[C@@]1(C)[C@H]3[C@H]2C
[2]
  IC50: 163.6 nM
[3]
  Activity: > 10 µM
[4]
  IC50: 2860 nM
[5]
  Activity: 2.56 µM
[6]
  Activity: 3.89 µM
[7]
  IC50: 290 nM
[14]
  Ratio IC50: 17.5
[1]
  IC50: 1.3 µg/mL (≈ 1.36 µM)
[8]; Vero cells
  selectivity ratio: > 3.5
[9]; Leishmania donovani, 72 h
  IC90: 32.3 µg/mL (≈ 33.9 µM)
[9]; [16]
  IC50: 14.9 µg/mL (≈ 15.6 µM)
[10]; Vero cells
  selectivity ratio: > 3.7
[11]
  IC50: 1.38 µg/mL (≈ 1.45 µM)
[12]
  Activity: 2.48 µM
[13]
  IC50: 1920 nM

## CC[C@H]1OC(=O)[C@H](C)C(=O)[C@H](C)[C@@H](O[C@@H]2O[C@H](C)C[C@H](N(C)Cc3ccc(-c4cn(CCCCCCC(=O)NO)nn4)cc3)[C@H]2O)[C@](C)(OC)C[C@@H](C)C2=NCCN3C(=O)O[C@@]1(C)[C@H]3[C@H]2C
[2]
  IC50: 1.03 nM
[3]
  Activity: > 10 µM
[4]
  IC50: 545 nM
[5]
  Activity: 0.75 µM
[6]
  Activity: 0.82 µM
[7]
  IC50: 10 nM
[14]
  Ratio IC50: 529
[1]
  IC50: 0.137 µg/mL (≈ 0.148 µM)
[15]
  IC90: inactive
[8]; vero
  selectivity ratio: > 36
[9]
  IC50: Not Active
[10]; vero
  selectivity ratio: > 35
[11]
  IC50: 0.133 µg/mL (≈ 0.144 µM)
[12]
  Activity: 0.66 µM
[13]
  IC50: 729 nM

## CC[C@H]1OC(=O)[C@H](C)C(=O)[C@H](C)[C@@H](O[C@@H]2O[C@H](C)C[C@H](N(C)Cc3ccc(-c4cn(CCCCCCCCCC(=O)NO)nn4)cc3)[C@H]2O)[C@](C)(OC)C[C@@H](C)C2=NCCN3C(=O)O[C@@]1(C)[C@H]3[C@H]2C
[2]
  IC50: 208.2 nM
[3]
  Activity: > 10 µM
[4]
  IC50: 4560 nM
[5]
  Activity: 3.68 µM
[6]
  Activity: 4.83 µM
[7]
  IC50: 304 nM
[14]
  Ratio IC50: 21.9
[1]
  IC50: 1.19 µg/mL (≈ 1.24 µM)
[8]; vero
  selectivity ratio: > 5.3
[9]; Leishmania donovani, 72 h
  IC90: 23.7 µg/mL (≈ 24.5 µM)
[9]; [16]
  IC50: 4.8 µg/mL (≈ 4.97 µM)
[10]; vero
  selectivity ratio: > 4
[11]
  IC50: 0.897 µg/mL (≈ 0.928 µM)
[12]
  Activity: 2.81 µM
[13]
  IC50: 3200 nM

## CC[C@H]1OC(=O)[C@H](C)C(=O)[C@H](C)[C@@H](O[C@@H]2O[C@H](C)C[C@H](N(C)Cc3ccc(-c4cn(CCCCCC(=O)NO)nn4)cc3)[C@H]2O)[C@](C)(OC)C[C@@H](C)C2=NCCN3C(=O)O[C@@]1(C)[C@H]3[C@H]2C
[2]
  IC50: 7.77 nM
[3]
  Activity: > 10 µM
[4]
  IC50: 796 nM
[5]
  Activity: 1.26 µM
[6]
  Activity: 1.64 µM
[7]
  IC50: 36 nM
[14]
  Ratio IC50: 102
[1]
  IC50: 0.897 µg/mL (≈ 0.986 µM)
[15]
  IC90: inactive
[8]; vero
  selectivity ratio: > 2.68
[9]
  IC50: Not Active
[10]; vero
  selectivity ratio: > 5.3
[11]
  IC50: 1.79 µg/mL (≈ 1.97 µM)
[12]
  Activity: 1.17 µM
[13]
  IC50: 1180 nM

## N=C(N)c1ccc(OCCCCCOc2ccc(C(=N)N)cc2)cc1 [PENTAMIDINE]
[9]; Leishmania donovani, 72 h
  IC90: 2.45 µg/mL (≈ 7.2 µM)
[9]; [16]
  IC50: 1.17 µg/mL (≈ 3.44 µM)

## O=C(CCCCCCC(=O)Nc1ccccc1)NO [VORINOSTAT]
[9]; Leishmania donovani, 72 h
  IC90: 51.7 µg/mL (≈ 196 µM)

From ChEMBL document CHEMBL1212894, “Non-peptide macrocyclic histone deacetylase inhibitors derived from tricyclic ketolide skeleton” (J Med Chem, 2010)
